Measured values from ChEMBL document CHEMBL1157638, “Fluorescent epigenetic small molecule induces expression of the tumor suppressor ras-association domain family 1A and inhibits human prostate xenograft” (J Med Chem, 2010).

Experiments:
UACC-257 = assay: Growth inhibition of human UACC257 cells assessed as cell growth at 100 nM relative to untreated control; assay type: functional; conditions: read-out: Activity
SK-MEL-2 = assay: Growth inhibition of human SK-MEL-2 cells assessed as cell growth at 100 nM relative to untreated control; assay type: functional; conditions: read-out: Activity
RXF 393 [1] = assay: Growth inhibition of human RXF393 cells assessed as cell growth at 100 nM relative to untreated control; assay type: functional; conditions: read-out: Activity
Malme-3M [2] = assay: Growth inhibition of human MALME-3M cells assessed as cell growth at 1 uM relative to untreated control; assay type: functional; conditions: read-out: Activity
RXF 393 [3] = assay: Growth inhibition of human RXF393 cells assessed as cell growth at 1 nM relative to untreated control; assay type: functional; conditions: read-out: Activity
Mus musculus = assay: Toxicity in BALB/c mouse up to 550 mg/kg, po; assay type: organism-based; parameters: dose 550 mg/kg, route oral; conditions: in vivo
Malme-3M [4] = assay: Growth inhibition of human MALME-3M cells assessed as cell growth at 100 nM relative to untreated control; assay type: functional; conditions: read-out: Activity
NCI-H322M = assay: Growth inhibition of human NCI-H322M cells assessed as cell growth at 100 nM relative to untreated control; assay type: functional; conditions: read-out: Activity
NCI-H522 = assay: Growth inhibition of human NCI-H522 cells; assay type: functional
HL-60(TB) [5] = assay: Growth inhibition of human HL-60(TB) cells assessed as cell growth at 10 uM relative to untreated control; assay type: functional; conditions: read-out: Activity
UACC-62 = assay: Growth inhibition of human UACC62 cells assessed as cell growth at 10 uM relative to untreated control; assay type: functional; conditions: read-out: Activity
PC-3 = assay: Growth inhibition of human PC3 cells after 24 hrs by trypan blue exclusion method; assay type: functional; conditions: PC-3, 24 h
Method in brief: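 PC-3 cells grown in phenol red-free IMEM with 10% FBS, 2 mM glutamine and penicillin/streptomycin at 37 °C, 5% CO2. Seeded in triplicate at 1.5 × 10⁴ cells/well. After 24 h, treated with DMSO vehicle or 1, 5, 15, 30 or 60 μM compound for 24 h. Cells trypsinized, stained with 0.4% trypan blue, and live and dead cells counted by hemocytometer. Mean ± SEM of three independent observations.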

HL-60(TB) [6] = assay: Growth inhibition of human HL-60(TB) cells assessed as cell growth at 10 nM relative to untreated control; assay type: functional; conditions: read-out: Activity
SF-295 [7] = assay: Growth inhibition of human SF295 cells assessed as cell growth at 1 uM relative to untreated control; assay type: functional; conditions: read-out: Activity
TK-10 [8] = assay: Growth inhibition of human TK10 cells assessed as cell growth at 1 uM relative to untreated control; assay type: functional; conditions: read-out: Activity
OVCAR-8 [9] = assay: Growth inhibition of human OVCAR8 cells; assay type: functional
OVCAR-8 [10] = assay: Growth inhibition of human OVCAR8 cells assessed as cell growth at 1 uM relative to untreated control; assay type: functional; conditions: read-out: Activity
K562 [11] = assay: Growth inhibition of human K562 cells assessed as cell growth at 1 nM relative to untreated control; assay type: functional; conditions: read-out: Activity
K562 [12] = assay: Growth inhibition of human K562 cells assessed as cell growth at 10 nM relative to untreated control; assay type: functional; conditions: read-out: Activity
KM12 = assay: Growth inhibition of human KM12 cells assessed as cell growth at 10 nM relative to untreated control; assay type: functional; conditions: read-out: Activity
[13] = Growth inhibition of human Hs 578T cells assessed as cell growth at 10 nM relative to untreated control; assay type: functional; conditions: read-out: Activity
HCT-116 [14] = assay: Growth inhibition of human HCT116 cells assessed as cell growth at 10 uM relative to untreated control; assay type: functional; conditions: read-out: Activity
Method in brief: (§1)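 Run externally at the National Cancer Institute as a 59-cell-line panel screen, with concentrations up to 100 μM. Growth was scored relative to control, where negative growth or total cell kill was possible. Data are in the Supporting Information.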

HCC 2998 = assay: Growth inhibition of human HCC2998 cells assessed as cell growth at 100 nM relative to untreated control; assay type: functional; conditions: read-out: Activity; method in brief: as §1
BT-549 [15] = assay: Growth inhibition of human BT549 cells assessed as cell growth at 1 uM relative to untreated control; assay type: functional; conditions: read-out: Activity
SK-MEL-5 = assay: Growth inhibition of human SK-MEL-5 cells assessed as cell growth at 1 nM relative to untreated control; assay type: functional; conditions: read-out: Activity
HCT-116 [16] = assay: Growth inhibition of human HCT116 cells assessed as cell growth at 1 uM relative to untreated control; assay type: functional; conditions: read-out: Activity; method in brief: as §1
SF-539 = assay: Growth inhibition of human SF539 cells; assay type: functional; conditions: read-out: LC50 (the source's name)
UO-31 = assay: Growth inhibition of human UO31 cells assessed as cell growth at 10 uM relative to untreated control; assay type: functional; conditions: read-out: Activity
OVCAR-3 = assay: Growth inhibition of human OVCAR-3 cells assessed as cell growth at 10 nM relative to untreated control; assay type: functional; conditions: read-out: Activity
SF-295 [17] = assay: Growth inhibition of human SF295 cells assessed as cell growth at 10 uM relative to untreated control; assay type: functional; conditions: read-out: Activity
MDA-MB-231 = assay: Growth inhibition of human MDA-MB-231 cells assessed as cell growth at 1 uM relative to untreated control; assay type: functional; conditions: read-out: Activity
TK-10 [18] = assay: Growth inhibition of human TK10 cells; assay type: functional
BT-549 [19] = assay: Growth inhibition of human BT549 cells; assay type: functional
NCI/ADR-RES = assay: Growth inhibition of human NCI/ADR-RES cells; assay type: functional
SK-OV-3 = assay: Growth inhibition of human SKOV3 cells assessed as cell growth at 1 nM relative to untreated control; assay type: functional; conditions: read-out: Activity
MOLT-4 [20] = assay: Growth inhibition of human MOLT4 cells assessed as cell growth at 100 nM relative to untreated control; assay type: functional; conditions: read-out: Activity
ACHN = assay: Growth inhibition of human ACHN cells assessed as cell growth at 10 uM relative to untreated control; assay type: functional; conditions: read-out: Activity
SN12C = assay: Growth inhibition of human SN12C cells assessed as cell growth at 1 nM relative to untreated control; assay type: functional; conditions: read-out: Activity
MCF7 = assay: Growth inhibition of human MCF7 cells; assay type: functional
SF-268 = assay: Growth inhibition of human SF268 cells assessed as cell growth at 1 nM relative to untreated control; assay type: functional; conditions: read-out: Activity
MOLT-4 [21] = assay: Growth inhibition of human MOLT4 cells assessed as cell growth at 1 nM relative to untreated control; assay type: functional; conditions: read-out: Activity
SNB-19 = assay: Growth inhibition of human SNB19 cells assessed as cell growth at 100 nM relative to untreated control; assay type: functional; conditions: read-out: Activity
A549 = assay: Growth inhibition of human A549 cells assessed as cell growth at 10 uM relative to untreated control; assay type: functional; conditions: read-out: Activity
[22] = read-out: LC50 (the source's name)

In the case of `COc1ccc2c(c1)[nH]c1c(C)c(OS(=O)(=O)c3cccc4c(N(C)C)cccc34)ccc12`, the growth at 0.1 µM (UACC-257) is reported as 97%, the growth at 0.1 µM (SK-MEL-2) is reported as 115% and the growth at 0.1 µM (RXF 393 [1]) is reported as 100%. For the same compound, the growth at 1 µM (Malme-3M [2]) was 22%, the growth at 0.001 µM (RXF 393 [3]) was 103% and the Activity (Mus musculus) was “Non-toxic”. The growth at 0.1 µM (Malme-3M [4]) was 85%, the growth at 0.1 µM (NCI-H322M) was 94% and the GI50 (NCI-H522) was 9.97 µM. It also gave a TGI (NCI-H522) greater than 100 µM, a CC50 (NCI-H522; [22]) greater than 100 µM and a growth at 10 µM (HL-60(TB) [5]) of -18%. The growth at 10 µM (UACC-62) was 29%, the GI50 (PC-3) was 1.5 µM and the growth at 0.01 µM (HL-60(TB) [6]) was 83%. The growth at 1 µM (SF-295 [7]) was 15%, the growth at 1 µM (TK-10 [8]) was 48% and the GI50 (OVCAR-8 [9]) was 79.6 µM. For the same compound, the TGI (OVCAR-8 [9]) was greater than 100 µM, the CC50 (OVCAR-8 [9]; [22]) was greater than 100 µM and the growth at 1 µM (OVCAR-8 [10]) was 44%. The growth at 0.001 µM (K562 [11]) was 103%, the growth at 0.01 µM (K562 [12]) was 98% and the growth at 0.01 µM (KM12) was 102%. For the same compound, the growth at 0.01 µM [13] was 103%, the growth at 10 µM (HCT-116 [14]) was 5% and the growth at 0.1 µM (HCC 2998) was 78%. The growth at 1 µM (BT-549 [15]) was 37%, the growth at 0.001 µM (SK-MEL-5) was 100% and the growth at 1 µM (HCT-116 [16]) was 25%. For the same compound, the CC50 (SF-539) was greater than 100 µM, the growth at 10 µM (UO-31) was 24% and the growth at 0.01 µM (OVCAR-3) was 100%. The growth at 10 µM (SF-295 [17]) was 1%, the growth at 1 µM (MDA-MB-231) was 49% and the GI50 (TK-10 [18]) was 9.19 µM. The TGI (TK-10 [18]) was greater than 100 µM, the CC50 (TK-10 [18]; [22]) was greater than 100 µM and the GI50 (BT-549 [19]) was 5.08 µM. The TGI (BT-549 [19]) was greater than 100 µM, the CC50 (BT-549 [19]; [22]) was greater than 100 µM and the GI50 (NCI/ADR-RES) was 4.63 µM. It also gave a TGI (NCI/ADR-RES) greater than 100 µM, a CC50 (NCI/ADR-RES; [22]) greater than 100 µM and a growth at 0.001 µM (SK-OV-3) of 103%. It also gave a growth at 0.1 µM (MOLT-4 [20]) of 99%, a growth at 10 µM (ACHN) of 21% and a growth at 0.001 µM (SN12C) of 96%. The GI50 (MCF7) was 2.71 µM, the TGI (MCF7) was greater than 100 µM and the CC50 (MCF7; [22]) was greater than 100 µM. The growth at 0.001 µM (SF-268) was 102%, the growth at 0.001 µM (MOLT-4 [21]) was 103% and the growth at 0.1 µM (SNB-19) was 88%. The growth at 10 µM (A549) was 12%.
